Source: PubChem BioAssay (several laboratories)
Shown are actives, neighbours in structure and some others; about 1.5% of the full set was active somewhere.
CSN deneddyl inh = inhibitors of human CSN-mediated cullin deneddylation. Q92905. Purified CSN, SCF-Nedd8-OG deneddylation, fluorescence polarization. inhibition, % at 12.5 µM. 360,000 compounds, 0.38% hits. AID 651999;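 active means pattern-corrected inhibition above about 35%, with an unprinted fluorescence ratio check between 0.5 and 1.5, limit read from the data, passing the limit was not always enough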;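 further: 0% = enzyme with substrate and 100% = substrate without enzyme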
Target sequence (Q92905 whole entry, looked up, one chain of several): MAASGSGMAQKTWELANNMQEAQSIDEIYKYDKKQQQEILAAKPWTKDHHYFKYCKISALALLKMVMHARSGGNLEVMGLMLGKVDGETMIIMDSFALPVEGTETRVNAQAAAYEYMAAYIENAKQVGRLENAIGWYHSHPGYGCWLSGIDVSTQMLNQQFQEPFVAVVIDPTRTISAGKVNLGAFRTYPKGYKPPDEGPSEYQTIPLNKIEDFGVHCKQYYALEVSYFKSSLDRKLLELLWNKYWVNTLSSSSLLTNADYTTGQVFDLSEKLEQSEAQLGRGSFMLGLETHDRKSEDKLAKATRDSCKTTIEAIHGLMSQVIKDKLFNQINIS
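Detection – fluorescence polarization · System – HEK293T-derived human Csn5 enzyme · Controls – substrate-only high control, full reaction low control · Timing – 90 min, room temperature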
TPT1 inhibitor = C. albicans TPT1 enzyme inhibition | inhibition, % at 5 µM | 300,000 compounds, 0.81% hits | recombinant caTPT1, FP RNA substrate dephosphorylation;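 active means inhibition above the mean of all tested compounds plus 3 SD, set per screening campaign, cut at about 24% in these data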;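 further: plate controls were DMSO alone for no effect and ferristatin control at 100 nM for full effect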
HNF4A DNA FP = change in binding of human HNF4 alpha to DNA | P41235 | HNF4a-FITC DNA binding, fluorescence polarization, 1 h | activity change, % at 10 µM | 360,000 compounds, 0.3% hits | AID 1224865; in the data active means activity change above about 30%, passing the limit was not always enough
Rpn11 block = blocks the human proteasome subunit Rpn11; O00487; human 26S proteasome, Ub4-pepOG fluorescence polarization; 20S core pre-blocked with epoxomicin; calls only at 20 µM; 360,000 compounds, 0.59% hits; AID 588493;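 active means inhibition at 20 µM, scaled to each plate's controls, above about 33%, limit read from the data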
Target sequence (O00487 whole entry, looked up): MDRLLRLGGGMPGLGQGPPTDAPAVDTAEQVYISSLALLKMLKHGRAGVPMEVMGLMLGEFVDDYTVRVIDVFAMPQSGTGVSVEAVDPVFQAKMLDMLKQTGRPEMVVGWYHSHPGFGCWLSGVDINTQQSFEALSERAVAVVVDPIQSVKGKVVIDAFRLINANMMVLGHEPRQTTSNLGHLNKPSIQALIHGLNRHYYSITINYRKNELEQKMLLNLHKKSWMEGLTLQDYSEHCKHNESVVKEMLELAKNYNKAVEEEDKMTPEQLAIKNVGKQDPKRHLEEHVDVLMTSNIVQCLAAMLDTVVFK
Active calls of the source: *; ! = not active in a repeat.

How did CC(=O)N1N=C2c3ccccc3CCC2C1c1cccs1 (centres undefined) do in these assays?
CSN deneddyl inh: 3.2; TPT1 inhibitor: 2.1; HNF4A DNA FP: 0.9; Rpn11 block: inactive

What do the screens show for `Cc1ccccc1N=C/C=C1/C=C(c2ccccc2)OC(C)(C)O1`?
CSN deneddyl inh: 4.1; TPT1 inhibitor: 2.4; HNF4A DNA FP: 2.7; Rpn11 block: inactive

What do the screens show for `COc1ccc2cc1Oc1ccc(cc1)C[C@H]1c3c(cc(OC)c4c3Oc3c(ccc5c3[C@H](C2)N(C)CC5)O4)CCN1C`?
CSN deneddyl inh: -0.1; HNF4A DNA FP: 76.4*; Rpn11 block: inactive

How did COc1ccc(/C=N/NC(=O)c2c(-c3ccccc3)noc2C)cc1 do in these assays?
CSN deneddyl inh: 1.6; TPT1 inhibitor: 0.7; HNF4A DNA FP: 1.7; Rpn11 block: inactive

How did O=S(=O)(c1cnc[nH]1)N1CCc2ccccc21 do in these assays?
CSN deneddyl inh: 73.1*; TPT1 inhibitor: 4.2; HNF4A DNA FP: 102.9

What do the screens show for `CCc1cc(C(=O)OC)c(NC(=O)CC2Nc3cc(C)c(C)cc3NC2=O)s1` (centres undefined)?
CSN deneddyl inh: 5.6; TPT1 inhibitor: 14.3; HNF4A DNA FP: 60.8*

What do the screens show for `Cn1cnnc1SCC(=O)Nc1ccc(OCc2ccccc2)cc1`?
CSN deneddyl inh: 49.8*; TPT1 inhibitor: -3.1; HNF4A DNA FP: 2.8; Rpn11 block: inactive

Results for COc1ccc(NC(=O)CNC(=O)Cc2cccc3ccccc23)cc1 ?
CSN deneddyl inh: 36.6*; HNF4A DNA FP: -4.2; Rpn11 block: inactive

Results for COc1ccc(-n2nc(C(=O)Nc3ccc(OC)c(OC)c3)c3c4ccccc4n(C)c3c2=O)cc1 ?
CSN deneddyl inh: 48.0*; TPT1 inhibitor: -2.3; HNF4A DNA FP: -2.4; Rpn11 block: inactive

What do the screens show for `COc1ccc2[nH]c(=O)c(CN(Cc3nnnn3Cc3ccco3)C3CCCCC3)cc2c1`?
CSN deneddyl inh: 14.8; TPT1 inhibitor: 10.1; HNF4A DNA FP: 7.2; Rpn11 block: inactive

What do the screens show for `Cc1nc2ccccc2c2oc(C(=O)N3CCN(C4CCCCC4)CC3)cc12`?
CSN deneddyl inh: 0.9; TPT1 inhibitor: -7.8; HNF4A DNA FP: -0.2; Rpn11 block: inactive

How did CCOC(=O)C1=CCC(C(C)(C)C)N(S(=O)(=O)c2ccc(C)cc2)C1 (centres undefined) do in these assays?
CSN deneddyl inh: 110.3*; HNF4A DNA FP: -1.4; Rpn11 block: inactive

How did Cn1ccsc1=NC(=O)c1ccc(S(=O)(=O)C(F)F)cc1 do in these assays?
CSN deneddyl inh: -3.9; TPT1 inhibitor: -0.7; HNF4A DNA FP: 5.7; Rpn11 block: inactive

Results for CC1CCC(NC(=O)c2[nH]c(C(F)(F)F)nc2-c2ccccc2)CC1 (centres undefined) ?
CSN deneddyl inh: 0.4; HNF4A DNA FP: -1.1; Rpn11 block: inactive

How did CCC(CC)c1nnc(NC(=O)c2cc([N+](=O)[O-])ccc2N2CCCCC2)s1 do in these assays?
CSN deneddyl inh: 47.2*; TPT1 inhibitor: 0.8; HNF4A DNA FP: -1.0; Rpn11 block: inactive

Results for CCN(CC)S(=O)(=O)c1ccc(N2CCN(C)CC2)c(NC(=O)CN2C(=O)NC3(CCCCC3)C2=O)c1 ?
CSN deneddyl inh: -3.4; HNF4A DNA FP: 1.9; Rpn11 block: inactive

Results for CC1(C)OC(c2ccccc2)=C/C(=C/C=C2C(=O)c3ccccc3C2=O)O1 ?
CSN deneddyl inh: 28.8; TPT1 inhibitor: -4.9; HNF4A DNA FP: 84.1*; Rpn11 block: inactive

Results for COc1cc(O)c(C(C)=O)c(CC(=O)O)c1 ?
CSN deneddyl inh: 35.0*; TPT1 inhibitor: 0.8; HNF4A DNA FP: -15.3; Rpn11 block: inactive

How did CCOc1ccc(S(=O)(=O)Nc2nc3ccccc3nc2-n2ccc(=NC(=O)c3cccs3)cc2)cc1 do in these assays?
CSN deneddyl inh: 45.7*; TPT1 inhibitor: 2.0; HNF4A DNA FP: 28.0

How did Cc1occc1C(=O)Nc1nnc(C(F)(F)F)s1 do in these assays?
CSN deneddyl inh: -0.3; TPT1 inhibitor: 1.6; HNF4A DNA FP: 2.2; Rpn11 block: inactive

Results for C[C@H](CO)N1C[C@H](C)[C@H](CN(C)C(=O)CCC(F)(F)F)OCc2cnnn2CCCC1=O ?
CSN deneddyl inh: 5.0; HNF4A DNA FP: 0.9; Rpn11 block: inactive

How did CCN1CCN(C(=O)c2[nH]c3ccc(OC)cc3c2C)CC1 do in these assays?
CSN deneddyl inh: -1.5; TPT1 inhibitor: -2.3; HNF4A DNA FP: -0.1; Rpn11 block: inactive

How did C=CCOc1ccc(CNC(C)(C)C)cc1OC do in these assays?
CSN deneddyl inh: -3.6; TPT1 inhibitor: -0.8; HNF4A DNA FP: 50.9*; Rpn11 block: inactive

How did O=S(=O)(c1ccc2ccccc2c1)N1CCc2ccccc21 do in these assays?
CSN deneddyl inh: 0.0; HNF4A DNA FP: 1.4; Rpn11 block: inactive

Results for Cc1ccccc1CNC(=O)Cn1cnc(S(=O)(=O)N2CCCC2)c1 ?
CSN deneddyl inh: -2.2; TPT1 inhibitor: -1.0; HNF4A DNA FP: 4.5; Rpn11 block: inactive

What do the screens show for `CC(C)N(CCCNC(=O)Cn1ncc2c([nH]c3ccccc32)c1=O)Cc1ccccc1`?
CSN deneddyl inh: 3.7; TPT1 inhibitor: -0.6; HNF4A DNA FP: 3.0; Rpn11 block: inactive

What do the screens show for `CCN(CC)c1ccc(NC2CC(=O)N(CCc3ccc(OC)cc3)C2=O)cc1` (centres undefined)?
CSN deneddyl inh: 51.4*; TPT1 inhibitor: 3.5; HNF4A DNA FP: 57.2*

Results for CCOC(=O)c1c(C)[nH]c(C(=O)N2CCN(C(=O)OCC)CC2)c1C ?
CSN deneddyl inh: -3.2; TPT1 inhibitor: 0.6; HNF4A DNA FP: 0.6; Rpn11 block: inactive

What do the screens show for `Nc1ccc(S(=O)(=O)N2CCc3ccccc32)cc1`?
CSN deneddyl inh: 0.2; TPT1 inhibitor: -0.1; HNF4A DNA FP: 84.9*; Rpn11 block: inactive

Results for COc1cc(O)c(C(C)=O)c(OC)c1 ?
CSN deneddyl inh: -3.7; HNF4A DNA FP: 0.5; Rpn11 block: inactive

What do the screens show for `CCCC[n+]1ccn(-c2nc3ccccc3nc2[N-]S(=O)(=O)c2ccc(Br)cc2)c1`?
CSN deneddyl inh: 41.3*; TPT1 inhibitor: 0.4; HNF4A DNA FP: -4.3; Rpn11 block: inactive

What do the screens show for `CC(C)(C)n1nnnc1C(C1CC1)N1CCN(C/C=C/c2ccccc2)CC1` (centres undefined)?
CSN deneddyl inh: 51.2*; HNF4A DNA FP: 1.9; Rpn11 block: inactive

Results for COc1ccc(C)cc1N(CC(=O)N1CCCC1)S(C)(=O)=O ?
CSN deneddyl inh: 69.6*; TPT1 inhibitor: -1.8; HNF4A DNA FP: 9.1; Rpn11 block: inactive

Results for CCCCN(C(=O)c1cccc(S(=O)(=O)N(C)c2ccc(C)cc2)c1)c1c(N)n(CC(C)C)c(=O)[nH]c1=O ?
CSN deneddyl inh: 0.6; HNF4A DNA FP: 4.5; Rpn11 block: inactive

How did Cc1ccc2cc(CCNC(=O)C(C)C)c(=O)[nH]c2c1C do in these assays?
CSN deneddyl inh: 1.8; TPT1 inhibitor: 4.7; HNF4A DNA FP: -0.1; Rpn11 block: inactive

How did Cc1cc(C)cc(Nc2nc3ccccc3c(=O)[nH]2)c1 do in these assays?
CSN deneddyl inh: -6.1; TPT1 inhibitor: 0.2; HNF4A DNA FP: -0.8; Rpn11 block: inactive

Results for COc1cccc(OC)c1C(=O)N1CCOCC1 ?
CSN deneddyl inh: 0.8; TPT1 inhibitor: -0.5; HNF4A DNA FP: 33.5*; Rpn11 block: inactive
